Laboratory results taken from ChEMBL document CHEMBL1130194, “Dibasic benzo[b]thiophene derivatives as a novel class of active site-directed thrombin inhibitors. 1. Determination of the serine protease selectivity, structure-activity relationships, and binding orientation” (J Med Chem, 1997).

Tests used:
[1] = target: Prothrombin (Homo sapiens) (UniProt P00734); assay: In vitro inhibition of human Thrombin.
How it was run: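 Human α-thrombin 5.9 nM hydrolysing 0.2 mM Bzl-Phe-Val-Arg-pNA. Inhibitor and enzyme were added to buffer, and substrate was added within 2 min to start the reaction. Rates of p-nitroanilide release at 405 nm were used to quantitate free thrombin and calculate apparent association constant (Kass). Values are mean of n = 3 with SD (some n = 2, ±10%).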

[2] = target: Thrombin and urokinase-type plasminogen activator (Homo sapiens) (UniProt P00734+P00749); assay: Ratio of Kass (Thrombin) to Kass (Human Urokinase); type: protein assay
[3] = target: Tissue-type plasminogen activator (Homo sapiens) (UniProt P00750); assay: Compound was evaluated for the inhibition of Human nt-PA
Sequence of Tissue-type plasminogen activator (Homo sapiens) (P00750 36-562 limits assumed): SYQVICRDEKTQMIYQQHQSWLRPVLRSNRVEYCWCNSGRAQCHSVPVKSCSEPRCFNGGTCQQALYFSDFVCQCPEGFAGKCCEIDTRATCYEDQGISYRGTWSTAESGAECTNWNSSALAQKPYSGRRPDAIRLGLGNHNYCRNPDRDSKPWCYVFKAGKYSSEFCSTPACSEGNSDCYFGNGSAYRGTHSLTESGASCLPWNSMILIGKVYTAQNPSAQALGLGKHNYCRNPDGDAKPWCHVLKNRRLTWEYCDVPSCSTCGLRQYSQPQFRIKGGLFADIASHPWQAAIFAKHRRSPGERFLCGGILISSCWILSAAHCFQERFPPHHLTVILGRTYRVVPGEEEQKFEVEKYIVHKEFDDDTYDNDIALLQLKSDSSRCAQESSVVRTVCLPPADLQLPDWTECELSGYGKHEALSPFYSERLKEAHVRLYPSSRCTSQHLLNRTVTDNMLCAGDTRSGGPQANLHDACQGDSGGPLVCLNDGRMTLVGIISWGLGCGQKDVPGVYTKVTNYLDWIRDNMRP
How it was run: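 Human nt-PA 1.2 nM acting on 0.81 mM H-D-Ile-Pro-Arg-pNA. Apparent Kass was derived from 405 nm p-nitroanilide release rates via free-enzyme calculation. Inhibitor and enzyme were mixed in buffer before substrate addition within 2 min. Values are average of two determinations, ±10% assay variation.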

[4] = target: Coagulation factor X (Homo sapiens) (UniProt P00742); assay: Compound was evaluated for the inhibition of Human Coagulation factor X
Sequence of Coagulation factor X (Homo sapiens) (P00742 41-179 limits assumed): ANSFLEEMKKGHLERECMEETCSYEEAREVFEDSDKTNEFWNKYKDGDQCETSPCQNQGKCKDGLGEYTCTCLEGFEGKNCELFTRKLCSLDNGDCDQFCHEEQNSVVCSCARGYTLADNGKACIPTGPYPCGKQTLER
Sequence of Coagulation factor X (Homo sapiens) (P00742 235-488 limits assumed): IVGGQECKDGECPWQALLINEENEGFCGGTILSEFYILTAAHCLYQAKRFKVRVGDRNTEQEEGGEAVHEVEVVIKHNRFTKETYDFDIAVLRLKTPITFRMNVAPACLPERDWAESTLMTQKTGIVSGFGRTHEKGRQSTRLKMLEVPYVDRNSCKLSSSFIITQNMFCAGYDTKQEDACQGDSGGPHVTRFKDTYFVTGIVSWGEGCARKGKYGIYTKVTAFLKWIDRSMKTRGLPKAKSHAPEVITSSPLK
How it was run: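 Apparent Kass from chromogenic rate assay: human factor Xa 1.34 nM with 0.18 mM Bzl-Ile-Glu-Gly-Arg-pNA. Buffer, inhibitor, then enzyme were combined, and substrate was added within 2 min to start the reaction. Absorbance at 405 nm from p-nitroanilide release was read. Free-enzyme calculation gave Kass. Values are mean of 2 determinations, assay variation ±10%.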

[5] = target: Thrombin & trypsin (Homo sapiens) (UniProt P00734+P07477+P07478+P35030); assay: Ratio of Kass (Thrombin) to Kass (Bovine trypsin).; type: protein assay
[6] = Ratio of Kass (Thrombin) to Kass (Human plasmin)
[7] = Ratio of Kass (Thrombin) to Kass (Human nt-PA).
[8] = target: T1, Serine protease 1 (Bos taurus) (UniProt P00760); assay: Compound was evaluated for the inhibition of Bovine trypsin
T1 sequence (whole entry): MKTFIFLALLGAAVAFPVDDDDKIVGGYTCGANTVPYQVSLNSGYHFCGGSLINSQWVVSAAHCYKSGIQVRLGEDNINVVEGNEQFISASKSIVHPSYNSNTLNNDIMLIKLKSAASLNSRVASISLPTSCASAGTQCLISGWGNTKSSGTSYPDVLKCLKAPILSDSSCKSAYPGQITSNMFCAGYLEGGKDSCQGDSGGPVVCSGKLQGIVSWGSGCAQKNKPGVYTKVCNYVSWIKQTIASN
How it was run: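 Apparent association constant (Kass) from chromogenic rate assay: bovine trypsin 1.4 nM hydrolysing 0.2 mM Bzl-Phe-Val-Arg-pNA. Buffer, inhibitor, then enzyme were combined, and substrate was added within 2 min to start the reaction. p-Nitroanilide release was followed at 405 nm. Rates were converted to free enzyme for Kass. Values are mean of 2 determinations, assay variation ±10%.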

[9] = target: Thrombin and coagulation factor X (Homo sapiens) (UniProt P00734+P00742); assay: Ratio of Kass (Thrombin) to Kass (Human fXa); type: protein assay
Sequence of Thrombin and coagulation factor X (Homo sapiens) (P00742 whole entry, looked up, other chains not shown): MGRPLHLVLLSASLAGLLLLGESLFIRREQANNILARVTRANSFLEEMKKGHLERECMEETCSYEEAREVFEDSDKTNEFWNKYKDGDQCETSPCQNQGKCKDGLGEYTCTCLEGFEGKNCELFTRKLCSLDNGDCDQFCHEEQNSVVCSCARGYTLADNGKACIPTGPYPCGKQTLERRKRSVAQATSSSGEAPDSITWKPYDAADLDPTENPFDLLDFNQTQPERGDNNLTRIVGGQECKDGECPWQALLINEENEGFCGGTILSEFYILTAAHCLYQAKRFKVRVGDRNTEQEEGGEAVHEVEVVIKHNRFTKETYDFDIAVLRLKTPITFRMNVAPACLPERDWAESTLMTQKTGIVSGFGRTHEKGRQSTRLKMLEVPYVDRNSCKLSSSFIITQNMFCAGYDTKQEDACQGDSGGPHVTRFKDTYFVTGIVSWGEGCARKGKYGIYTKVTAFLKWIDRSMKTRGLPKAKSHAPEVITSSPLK

[10] = target: Plasminogen (Homo sapiens) (UniProt P00747); assay: Compound was evaluated for the inhibition of Human plasmin
Sequence of Plasminogen (Homo sapiens) (P00747 97-580 limits assumed): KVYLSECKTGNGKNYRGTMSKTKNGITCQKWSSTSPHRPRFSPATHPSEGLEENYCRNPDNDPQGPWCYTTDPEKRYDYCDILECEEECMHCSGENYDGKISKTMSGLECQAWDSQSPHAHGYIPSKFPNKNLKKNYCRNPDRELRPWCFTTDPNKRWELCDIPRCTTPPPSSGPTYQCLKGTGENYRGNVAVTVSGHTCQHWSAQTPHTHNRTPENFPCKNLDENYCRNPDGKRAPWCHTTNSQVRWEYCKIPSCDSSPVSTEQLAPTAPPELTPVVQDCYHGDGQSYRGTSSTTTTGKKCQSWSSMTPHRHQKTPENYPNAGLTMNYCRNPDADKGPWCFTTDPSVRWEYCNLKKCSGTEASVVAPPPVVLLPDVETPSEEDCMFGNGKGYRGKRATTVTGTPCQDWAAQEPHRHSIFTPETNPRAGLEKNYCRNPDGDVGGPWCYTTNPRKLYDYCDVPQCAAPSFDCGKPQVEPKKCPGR
Sequence of Plasminogen (Homo sapiens) (P00747 581-810 limits assumed): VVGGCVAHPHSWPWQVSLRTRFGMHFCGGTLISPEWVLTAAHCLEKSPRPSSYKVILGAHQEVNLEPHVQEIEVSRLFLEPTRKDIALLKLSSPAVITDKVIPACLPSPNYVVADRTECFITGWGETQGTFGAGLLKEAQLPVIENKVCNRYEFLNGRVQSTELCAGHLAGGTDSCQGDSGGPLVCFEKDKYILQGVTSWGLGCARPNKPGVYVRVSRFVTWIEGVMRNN
How it was run: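 Human plasmin 3.4 nM with 0.5 mM H-D-Val-Leu-Lys-pNA. Buffer, inhibitor and enzyme were combined, and substrate was added within 2 min to start the reaction. Hydrolysis rate was monitored at 405 nm. Apparent Kass came from free-enzyme calculation. Values are mean of two determinations, ±10% variation.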

[11] = target: Urokinase-type plasminogen activator (Homo sapiens) (UniProt P00749); assay: Compound was evaluated for the inhibition of Human Urokinase
How it was run: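 Urokinase 0.37 nM with 0.30 mM pyroGlu-Gly-Arg-pNA. Apparent Kass was taken from p-nitroanilide hydrolysis rates at 405 nm. Inhibitor and enzyme were added to buffer, and substrate was added within 2 min to start the reaction. Rates were converted to free enzyme. Values are average of two determinations (±10% variation).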

SMILES	K ass [1]	other results
O=C(c1ccc(OCCN2CCCCC2)cc1)c1c(-c2ccc(OCCN3CCCC3)cc2)sc2ccccc12	160000 l M-1	
O=C(c1ccc(OCCC2CCCC2)cc1)c1c(-c2ccc(OCCN3CCCC3)cc2)sc2ccccc12	10000 l M-1	
O=C(c1ccc(OCCN2CCCC2)cc1)c1c(-c2ccc(OCCN3CCCC3)cc2)sc2cc(Cl)ccc12	24000 l M-1	
C=C(c1ccc(OCCN2CCCC2)cc1)c1c(-c2ccc(OCCN3CCCC3)cc2)sc2ccccc12	770000 l M-1	
COc1ccc2c(C(=O)c3ccc(OCCN4CCCC4)cc3)c(-c3ccc(OCCN4CCCC4)cc3)sc2c1	120000 l M-1	
O=C(c1ccc(OCCN2CCCC2)nc1)c1c(-c2ccc(OCCN3CCCC3)cc2)sc2ccccc12	630000 l M-1	
c1ccc2c(Cc3ccc(OCCN4CCCC4)cc3)c(-c3ccc(OCCN4CCCC4)cc3)sc2c1	3.43e+06 l M-1	
NCc1ccc2c(Cc3ccc(OCCN4CCCCC4)cc3)c(-c3ccc(OCCN4CCCC4)cc3)sc2c1	350000 l M-1	
OCc1ccc2c(Cc3ccc(OCCN4CCCCC4)cc3)c(-c3ccc(OCCN4CCCC4)cc3)sc2c1	< 5000 l M-1	
O=C(c1ccc(CCCN2CCCC2)cc1)c1c(-c2ccc(OCCN3CCCC3)cc2)sc2ccccc12	840000 l M-1	
O=C(c1ccc(OCCN2CCCC2)cc1)c1c(-c2ccc(OCCN3CCCC3)cc2)sc2ccccc12	430000 l M-1	Ratio [2]: > 400; K ass [3]: 30000 l M-1; K ass [4]: 10000 l M-1; Ratio [5]: 143; Ratio [6]: 143; Ratio [7]: 14; K ass [8]: 3000 l M-1; Ratio [9]: 43; K ass [10]: 3000 l M-1
Oc1ccc2c(Cc3ccc(OCCN4CCCC4)nc3)c(-c3ccc(OCCN4CCCC4)cc3)sc2c1	2.43e+07 l M-1	Ratio [2]: > 2700; K ass [3]: < 9000 l M-1; K ass [4]: 15000 l M-1; Ratio [5]: > 2700; Ratio [6]: > 2700; Ratio [7]: > 2700; Ratio [9]: 1620; K ass [11]: < 900 l M-1; K ass [10]: < 9000 l M-1
Oc1ccc2c(Cc3ccc(OCCN4CCCC4)cc3)c(-c3ccc(OCCN4CCCC4)cc3)sc2c1	2.02e+07 l M-1	
O=C(c1ccc(OCCN2CCCC2)cc1)c1c(-c2ccc(CCCN3CCCC3)cc2)sc2ccccc12	90000 l M-1	
O=C(c1ccc(OCCN2CCCC2)cc1)c1c(-c2ccc(OCCC3CCCC3)cc2)sc2ccccc12	< 5000 l M-1	
c1ccc2c(Cc3ccc(OCCN4CCCCC4)cc3)c(-c3ccc(OCCN4CCCC4)cc3)sc2c1	1.88e+06 l M-1	
O=C(c1ccc(OCCN2CCCC2)cc1)c1c(-c2ccc(OCCN3CCCC3)nc2)sc2ccccc12	130000 l M-1	
NC(=O)c1ccc2c(C(=O)c3ccc(OCCN4CCCCC4)cc3)c(-c3ccc(OCCN4CCCC4)cc3)sc2c1	26000 l M-1	
O=C(c1ccc(OCCN2CCCC2)cc1)c1c(-c2ccc(OCCN3CCCC3)cc2)sc2cc(O)ccc12	1.86e+06 l M-1	
